Measured values as given in ChEMBL document CHEMBL4265927, “Systematic variation of the benzoylhydrazine moiety of the GluN2A selective NMDA receptor antagonist TCN-201” (Eur J Med Chem, 2018).
Active and inactive are the calls of the source. No cut-off for these calls is given here.

Experiments:
Assay type in all cases: cell-based
[1] = (§1) Negative allosteric modulation of GluN1a/GluN2A receptor (unknown origin) expressed in Xenopus laevis oocytes assessed as inhibition of (S)-glutamate/glycine-induced channel current at -70 mV holding potential in presence of 10 uM glycine by two electrode voltage clamp based electrophysiology assay; details: Homo sapiens
Outline: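 Rat wild-type GluN1a and GluN2A cRNA (0.8 ng each) injected into defolliculated oocytes. TEVC at room temperature in Mg2+-free Ba2+-Ringer (10 mM HEPES, 90 mM NaCl, 1 mM KCl, 1.5 mM BaCl2, pH 7.4). Compound was diluted from DMSO stock into (S)-glutamate/glycine agonist solution over a 1 nM–10 range. There were 5 oocytes per concentration. The logistic fit had minimal and maximal inhibition fixed at 0% and 100%.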

[2] = Negative allosteric modulation of GluN1a/GluN2B receptor (unknown origin) expressed in Xenopus laevis oocytes assessed as inhibition of (S)-glutamate/glycine-induced channel current at 10 uM at -70 mV holding potential by two electrode voltage clamp based electrophysiology assay; details: Homo sapiens
Outline: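 For selectivity, oocytes received 0.8 ng GluN1a plus 0.8 ng GluN2B rat cRNA. TEVC was at room temperature in Mg2+-free Ba2+-Ringer, pH 7.4, with (S)-glutamate/glycine stimulation. Compounds were at 10 µM, giving 0.1% DMSO in the test solution. There were 4–5 oocytes per compound.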

[3] = Negative allosteric modulation of GluN1a/GluN2A receptor (unknown origin) expressed in Xenopus laevis oocytes assessed as inhibition of (S)-glutamate/glycine-induced channel current at 500 nM at -70 mV holding potential by two electrode voltage clamp based electrophysiology assay relative to control TCN-201; details: Homo sapiens
Outline: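 The screen ran on GluN1a/GluN2A oocytes (0.8 ng of each rat cRNA) by room-temperature TEVC in Mg2+-free Ba2+-Ringer, pH 7.4, with (S)-glutamate/glycine activation. Compounds were at 500 nM. Inhibition was normalized to that of the reference antagonist at 500 nM, tested in the same series of experiments. n is the number of independent oocytes.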

[4] = as §1, with “current at 200 nM at -70 mV” for “current at -70 mV”, “presence of 1 to 30 uM glycine” for “presence of 10 uM glycine”; details: Homo sapiens
Outline: (§2)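 Oocytes co-injected with 0.8 ng each of rat GluN1a and GluN2A cRNA were recorded by TEVC at room temperature in Mg2+-free Ba2+-Ringer, pH 7.4. Compound was fixed at 200 nM. Currents were evoked by (S)-glutamate with glycine at 1, 3, 10 and 30. There were 3 oocytes per glycine level. Mean inhibition was fitted linearly (y = a + b*x) to give intercept and slope.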

[5] = as §1, with “current at 200 nM at -70 mV” for “current at -70 mV”, “presence of 1 to 10 uM” for “presence of 10 uM”; details: Homo sapiens; outline: as §2
Homo sapiens [6] = species: Homo sapiens; experiment: as §1, with “current at 200 nM at -70 mV” for “current at -70 mV”, “presence of 1 to 3 uM glycine” for “presence of 10 uM glycine”; outline: as §2
Homo sapiens [7] = species: Homo sapiens; experiment: as §1, with “current at 200 nM at -70 mV” for “current at -70 mV”, “presence of 30 uM glycine” for “presence of 10 uM glycine”; outline: as §2
[8] = Negative allosteric modulation of GluN1a/GluN2A receptor (unknown origin) expressed in Xenopus laevis oocytes assessed as inhibition of (S)-glutamate/glycine-induced channel current at -70 mV holding potential in presence of 3 uM glycine by two electrode voltage clamp based electrophysiology assay; details: Homo sapiens

O=C(NNC(=O)c1ccc(CNS(=O)(=O)c2cccc(Br)c2)cc1)c1ccccc1
IC50 [1]: 204 nM

O=C(NNC(=O)c1c[nH]c2ccccc12)c1ccc(CNS(=O)(=O)c2ccc(F)c(Cl)c2)cc1
inhibition [2]: inactive | IC50 [1]: 216 nM | Ratio [3]: 1.33 | inhibition [4]: Active | inhibition [5]: Active

O=S(=O)(NCc1ccc(-c2nnc(-c3ccccc3)o2)cc1)c1ccc(F)c(Cl)c1
Ratio [3]: 0.31

CC(C(O)c1ccc(O)cc1)N1CCC(Cc2ccccc2)CC1 (configuration not stated)
inhibition [2]: inactive

O=C(O)CCC(=O)NNC(=O)c1ccc(CNS(=O)(=O)c2ccc(F)c(Cl)c2)cc1
Ratio [3]: 0.3

O=C(Cc1ccccc1)NNC(=O)c1ccc(CNS(=O)(=O)c2ccc(F)c(Cl)c2)cc1
Ratio [3]: 0.64

O=C(NNC(=O)c1ccc2ccccc2c1)c1ccc(CNS(=O)(=O)c2ccc(F)c(Cl)c2)cc1
Ratio [3]: 0.44

O=C(NNC(=O)N1CCOCC1)c1ccc(CNS(=O)(=O)c2ccc(F)c(Cl)c2)cc1
Ratio [3]: 0.52

O=C(NNC(=O)c1ccc[nH]1)c1ccc(CNS(=O)(=O)c2ccc(F)c(Cl)c2)cc1
Ratio [3]: 1.2

O=C(NNC(=O)c1ccco1)c1ccc(CNS(=O)(=O)c2ccc(F)c(Cl)c2)cc1
Ratio [3]: 1.1

O=C(NNC(=O)c1ccncn1)c1ccc(CNS(=O)(=O)c2ccc(F)c(Cl)c2)cc1
Ratio [3]: 0.92

O=C(NNC(=O)c1cccs1)c1ccc(CNS(=O)(=O)c2cccc(Br)c2)cc1
inhibition [2]: inactive | IC50 [1]: 222 nM | inhibition [4]: Active | inhibition [5]: Active

O=C(NNC(=O)c1cc2ccccc2s1)c1ccc(CNS(=O)(=O)c2ccc(F)c(Cl)c2)cc1
Ratio [3]: 0.58

O=C(NNC(=O)c1cc2ccccc2[nH]1)c1ccc(CNS(=O)(=O)c2ccc(F)c(Cl)c2)cc1
Ratio [3]: 1.28

O=C(NNCc1ccccc1)c1ccc(CNS(=O)(=O)c2ccc(F)c(Cl)c2)cc1
Ratio [3]: 0.73

O=C(NNC(=O)c1ccc(CNS(=O)(=O)c2ccc(F)c(Cl)c2)cc1)c1ccccc1
inhibition [2]: inactive | IC50 [1]: 512 nM | inhibition (Homo sapiens [6]): inactive | inhibition (Homo sapiens [7]): Active | inhibition [5]: Active

Cc1ncc(CNC(=O)c2cnc(CNS(=O)(=O)c3ccc(F)c(F)c3)c(C)n2)s1
IC50 [8]: 198 nM | inhibition [4]: Active | inhibition (Homo sapiens [7]): Active | inhibition [5]: Active

O=C(NNC(=O)c1cccs1)c1ccc(CNS(=O)(=O)c2ccc(F)c(Cl)c2)cc1
inhibition [2]: inactive | IC50 [1]: 198 nM | Ratio [3]: 1.35 | inhibition [4]: Active | inhibition [5]: Active

O=C(NNS(=O)(=O)c1ccccc1)c1ccc(CNS(=O)(=O)c2ccc(F)c(Cl)c2)cc1
Ratio [3]: 0.58
